Among the data in ChEMBL document CHEMBL3045148, “nematicidal carboxylic acids and aldehydes from Melia azedarach fruits” (J Agric Food Chem, 2010) are EC50 and Activity values, retold here.

Test [1] has as its system Meloidogyne incognita. In words: Nematicidal activity against Meloidogyne incognita J2 (root-knot nematode) assessed as paralysis measured after 1 day at 28 degC. In kind it is functional, organism-based. The conditions noted are these: 24 h. In a few lines:
(§1)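 Freshly hatched (24 h) M. incognita J2 were taken from infested tomato roots. Each well held 25 J2 immersed in test solution, kept in the dark at 28 °C. Ethanol stocks were diluted in water with Tween-20 (final ethanol ≤1%, Tween-20 ≤0.3% v/v); water-soluble acids were made up in water. J2 were scored motile or paralyzed by inverted microscope and corrected for water-control paralysis (Schneider-Orelli). EC50 came from log-logistic regression; two experiments, six replicates each.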

The subject of test [2] is Meloidogyne incognita. In words: Nematicidal activity against Meloidogyne incognita J2 (root-knot nematode) assessed as paralysis measured after 1 hr at 28 degC. In kind it is functional, organism-based. In a few lines:
as §1

Test [3] deals with Meloidogyne incognita. The test is described as follows: Nematicidal activity against Meloidogyne incognita J2 (root-knot nematode) assessed as paralysis measured after 1 day at 28 degC by fumigant assay. It counts as functional, organism-based. Conditions: 24 h. The method in brief:
(§2)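 Vapour-exposure microwell test with 24 h-old J2 from infested tomato roots, kept in the dark at 28 °C. Test solution went into one well and J2 in tap water into the four adjacent wells, with one dose per plate. Paralysis in the adjacent wells (120 J2 per replicate) was scored by microscope as motile or paralyzed and corrected for water-control paralysis (Schneider-Orelli). Two experiments, six replicates.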

For test [4], the system named is Meloidogyne incognita. The test is described as follows: Nematicidal activity against Meloidogyne incognita J2 (root-knot nematode) assessed as paralysis measured at 500 ug/mL by fumigant assay. It counts as functional. In a few lines: as §2

Molecules are shown by their SMILES. In brackets after ≈: the same amount, converted by molar mass. Some results are limits rather than exact numbers.

As a reminder, the EC50 is the concentration at which the effect is half-maximal. Take `CCCCCC(=O)O` [HEXANOATE]: the EC50 in test [1] turned out to be 41.1 µg/mL (≈ 354 µM); in test [2], 88.7 µg/mL (≈ 764 µM).
The corresponding values for `CCCCCCCCCC(=O)O` [DECANOIC ACID] are 248 µg/mL (≈ 1440 µM) and 354 µg/mL (≈ 2050 µM).
For `O=Cc1ccco1` [FURFURAL], the results for the EC50 in test [3], in test [1] and in test [2] were 24.1 µg/mL (≈ 251 µM), 8.5 µg/mL (≈ 88.5 µM) and 11.4 µg/mL (≈ 119 µM), respectively.
For the compound `OCc1ccco1` [FURFURYL ALCOHOL], the results for the EC50 in test [1] and in test [2] were 41.2 µg/mL (≈ 420 µM) and above 100 µg/mL, respectively.
In the same order, the values of `O=Cc1ccc(CO)o1` [AES-103] are 45.7 µg/mL (≈ 362 µM) and above 100 µg/mL.
The corresponding values for `CCCCCCCCCCCCCCCC(=O)O` [PALMITIC ACID] are above 500 µg/mL and above 500 µg/mL.
Take `CCOP(=O)(SC(C)CC)N1CCSC1=O` (stereo not given) [FOSTHIAZATE]: the figures for the EC50 in test [1] and in test [2] were 0.4 µg/mL (≈ 1.41 µM) and 3.3 µg/mL (≈ 11.6 µM), respectively.
As to `CCCC(=O)O` [BUTYRIC ACID], the Activity in test [4] was above 30 µg/mL. For the same compound, the EC50 worked out at 40.7 µg/mL (≈ 462 µM) in test [1] and 69.8 µg/mL (≈ 792 µM) in test [2].
In the case of `CC(=O)O` [ACETIC ACID], the EC50 was 38.3 µg/mL (≈ 638 µM) in test [1] and 64 µg/mL (≈ 1070 µM) in test [2].
